Data reported in ChEMBL document CHEMBL4265962, “Pyrrolidine nucleoside bisphosphonates as antituberculosis agents targeting hypoxanthine-guanine phosphoribosyltransferase” (Eur J Med Chem, 2018).
In brackets after ≈: the same amount, converted by molar mass.

Columns and labels:
[1] = Ratio of Ki for Mycobacterium tuberculosis recombinant N-terminal 6His-tagged HGPRT expressed in Escherichia coli BL21 (DE3) to Ki for human HGPRT
[2] = target: T1, Hypoxanthine-guanine phosphoribosyltransferase (Homo sapiens, UniProt P00492); test: Inhibition of human HGPRT using fixed concentration of guanine and variable concentrations of PRib-PP as substrate by spectrophotometric analysis
T1 sequence (P00492 whole entry): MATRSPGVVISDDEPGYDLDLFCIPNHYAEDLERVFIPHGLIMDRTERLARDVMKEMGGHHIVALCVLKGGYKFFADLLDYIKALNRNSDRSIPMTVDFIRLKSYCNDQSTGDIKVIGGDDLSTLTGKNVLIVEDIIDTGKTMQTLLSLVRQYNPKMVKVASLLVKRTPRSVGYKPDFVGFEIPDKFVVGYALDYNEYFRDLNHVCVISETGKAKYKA

[3] = target: T2, Hypoxanthine-guanine phosphoribosyltransferase (Mycobacterium tuberculosis (strain ATCC 25618 / H37Rv), UniProt P9WHQ9); test: Inhibition of Mycobacterium tuberculosis recombinant N-terminal 6His-tagged HGPRT expressed in Escherichia coli BL21 (DE3) using fixed concentration of guanine and variable concentrations of PRib-PP as substrate by spectrophotometric analysis
T2 sequence (P9WHQ9 whole entry): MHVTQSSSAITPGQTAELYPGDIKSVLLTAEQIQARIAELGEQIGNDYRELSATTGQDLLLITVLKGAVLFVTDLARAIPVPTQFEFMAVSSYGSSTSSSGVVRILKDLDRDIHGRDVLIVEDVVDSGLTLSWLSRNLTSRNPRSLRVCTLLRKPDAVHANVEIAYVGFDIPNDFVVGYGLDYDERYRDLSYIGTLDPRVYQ
How it was run: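 Recombinant MtHGPRT, stored in 0.1 M Tris-HCl, 12 mM MgCl2, pH 7.4 with 200 μM PRib-PP at -80 °C. Continuous spectrophotometric assay following guanine to GMP at 257.5 nm in 0.01 M phosphate, 12 mM MgCl2, pH 7.4.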

[4] = target: T2, Hypoxanthine-guanine phosphoribosyltransferase; test: Inhibition of Mycobacterium tuberculosis recombinant N-terminal 6His-tagged HGPRT expressed in Escherichia coli BL21 (DE3) using fixed concentration of guanine and variable concentrations of PRib-PP as substrate in presence of pyrophosphate by spectrophotometric analysis
How it was run: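 Continuous assay of recombinant MtHGPRT at 257.5 nm (guanine to GMP) in 0.01 M phosphate, 12 mM MgCl2, pH 7.4, with 400 μM pyrophosphate added.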

[5] = tested on: Mycobacterium tuberculosis; test: Antitubercular activity against Mycobacterium tuberculosis H37Rv after 5 days under hypoxic condition by resazurin dye-based assay; format: functional; settings: 120 h
[6] = tested on: Mycobacterium tuberculosis; test: Antitubercular activity against Mycobacterium tuberculosis H37Rv infected in human THP-1 cells after 4 days by fluorescence based assay; format: functional; settings: 96 h
How it was run: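 THP-1 cells differentiated with 50 ng/ml PMA for 72 h (5×10^5 cells/mL), infected with mCherry-expressing H37Rv at MOI 1:1 for 2 h, washed twice to remove extracellular bacilli.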

[7] = tested on: Mycobacterium tuberculosis; test: Ratio of MIC90 for Mycobacterium tuberculosis H37Rv under hypoxic condition to MIC90 for replicating stage of Mycobacterium tuberculosis H37Rv; format: functional
How it was run: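 Inhibitors were serially diluted, incubated 5 days at 37 °C, then read by fluorescence (ex 530/em 590) for MIC90. The hypoxic arm used a 0.1% O₂ chamber, was read 48 h after resazurin addition, and ran isoniazid controls in parallel.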

[8] = tested on: Mycobacterium tuberculosis; test: Antitubercular activity against replicating stage of Mycobacterium tuberculosis H37Rv after 5 days by resazurin dye-based assay; format: functional; settings: 120 h
[9] = Cytotoxicity against human A549 cells after 4 days by Coulter counting analysis; format: cell-based
How it was run: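 A549 cells seeded at 7500/well; serially diluted compounds added the next day. After 4 days at 37 °C, cells were trypsinized and counted. CC50 is the concentration that gives 50% inhibition of proliferation relative to no-compound control. It was obtained by extrapolation assuming a semi-log dose-response.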

[10] = target: T1, Hypoxanthine-guanine phosphoribosyltransferase; test: Inhibition of recombinant human HGPRT using fixed concentration of guanine and variable concentrations of PRib-PP as substrate by Hanes plot analysis

| Structure (SMILES) | Ratio Ki [1] | Ki [2] [nM] | Ki [3] [nM] | also measured |
| --- | --- | --- | --- | --- |
| Nc1nc2c(ncn2[C@@H]2CNC[C@@H]2OCP(=O)(O)O)c(=O)[nH]1 | 0.3 | 29000 | 8000 | Ki [4]: 740 nM |
| Nc1nc2c(ncn2[C@@H]2CN(C(=O)CCP(=O)(O)O)C[C@@H]2OCCP(=O)(O)O)c(=O)[nH]1 | 1.3 | 30 | 40 |  |
| O=P(O)(O)CO[C@H]1CNC[C@H]1n1cnc2c(O)ncnc21 | 0.3 | 327000 | 88000 | Ki [4]: 3000 nM |
| O=C(CCP(=O)(O)O)N1C[C@@H](n2cnc3c(O)ncnc32)[C@H](OC[C@H](O)P(=O)(O)O)C1 |  |  | 200 |  |
| Nc1nc2c(ncn2[C@@H]2CN(C(=O)CCP(=O)(O)O)C[C@H]2OC[C@@H](O)P(=O)(O)O)c(=O)[nH]1 | 20 |  | 60 | MIC90 [5]: 29 µM (≈ 14.4 µg/mL); MIC90 [6]: 85 µM (≈ 42.2 µg/mL); Ratio [7]: 2; MIC90 [8]: 14 µM (≈ 6.95 µg/mL); CC50 at 96 h [9]: 132000 nM; Ki [10]: 3 nM |
| O=C(CCP(=O)(O)O)N1C[C@@H](n2cnc3c(O)ncnc32)[C@H](OC[C@@H](O)P(=O)(O)O)C1 |  |  | 60 |  |
| O=C(CCP(=O)(O)O)N1C[C@H](OCCP(=O)(O)O)[C@H](n2cnc3c(O)ncnc32)C1 | 0.7 | 600 | 420 |  |
| Nc1nc2c(ncn2[C@@H]2CN(C(=O)CCP(=O)(O)O)C[C@H]2OC[C@H](O)P(=O)(O)O)c(=O)[nH]1 | 16 |  | 130 | Ki [10]: 8 nM |
